Experiments:
[1] = target: Adenosylhomocysteinase (Homo sapiens) (UniProt P23526); assay: Inhibition of human S-adenosyl-L-homocysteine hydrolase at 281 uM after 0.5 hrs
Method in brief: (§1)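 Human AdoHcy hydrolase (204 nM) was preincubated with inhibitor in buffer A (50 mM, pH 7.2, 1 mM EDTA) at 22 °C, for 0.5 h or 4 h. Residual activity was then read in the synthetic direction: an aliquot was diluted into buffer A with 0.5 mM Ado and 0.5 mM Hcy, held 12 min at 37 °C, and stopped with HClO₄. Duplicates were averaged.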

[2] = target: Adenosylhomocysteinase (Homo sapiens) (UniProt P23526); assay: Inhibition of human S-adenosyl-L-homocysteine hydrolase at 281 uM after 4 hrs; method in brief: as §1
[3] = target: Adenosylhomocysteinase (Homo sapiens) (UniProt P23526); assay: Inhibition of human S-adenosyl-L-homocysteine hydrolase after 20 mins

Adenosylhomocysteinase (Homo sapiens), sequence (P23526 2-432 limits assumed): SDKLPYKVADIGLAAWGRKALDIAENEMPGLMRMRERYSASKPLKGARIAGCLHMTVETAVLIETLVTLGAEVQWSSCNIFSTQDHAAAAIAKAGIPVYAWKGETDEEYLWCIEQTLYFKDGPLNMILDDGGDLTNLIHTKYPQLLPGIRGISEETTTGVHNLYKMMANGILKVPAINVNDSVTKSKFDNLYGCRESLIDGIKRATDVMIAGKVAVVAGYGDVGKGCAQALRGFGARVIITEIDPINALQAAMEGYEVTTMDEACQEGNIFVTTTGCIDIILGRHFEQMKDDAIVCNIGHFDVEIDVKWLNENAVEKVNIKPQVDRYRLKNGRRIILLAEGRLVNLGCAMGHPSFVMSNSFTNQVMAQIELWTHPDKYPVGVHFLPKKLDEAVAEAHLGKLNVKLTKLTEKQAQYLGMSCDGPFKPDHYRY

SMILES | inhibition [1] | inhibition [2] | inhibition [3]
Nc1ncnc2c1ncn2[C@@H]1O[C@H](/C=C/CCCC(=O)O)[C@@H](O)[C@H]1O | 28.5% | 92.4% | –
Nc1ncnc2c1ncn2[C@@H]1O[C@H](/C=C(/F)CCCC(=O)O)[C@@H](O)[C@H]1O | 15.2% | 35.2% | –
CCOC(=O)CCC/C(F)=C\[C@H]1O[C@@H](n2cnc3c(N)ncnc32)[C@H](O)[C@@H]1O | 14.1% | – | –
COC(=O)CC/C=C\[C@H]1O[C@@H](n2cnc3c(N)ncnc32)[C@H](O)[C@@H]1O | 68.1% | – | –
Nc1ncnc2c1ncn2[C@@H]1O[C@H](/C=C\CCC(=O)O)[C@@H](O)[C@H]1O | 50.5% | 95.5% | –

The remaining lines, values ahead:

inhibition [1] | inhibition [2] | inhibition [3] | SMILES
– | – | 98.2% | CCOC(=O)/C=C/C=C\[C@H]1O[C@@H](n2cnc3c(N)ncnc32)[C@H](O)[C@@H]1O
– | – | 96.4% | CCOC(=O)/C=C/C=C/[C@H]1O[C@@H](n2cnc3c(N)ncnc32)[C@H](O)[C@@H]1O
81% | – | – | CCOC(=O)CCC/C=C/[C@H]1O[C@@H](n2cnc3c(N)ncnc32)[C@H](O)[C@@H]1O
